Laboratory results: paper PMC3582785 (Arthritis and rheumatism, 2013)

Test system: SE-expressing peptides and tetrameric proteins
Experiment: SPR binding of CRT variants
Conditions: citrullinated CRT compared to non-citrullinated CRT
Summary of the method: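 Native, PAD-citrullinated or Arg→Ala mouse CRT was immobilised at 3000 RU. Analytes were 15mer SE-positive or SE-negative control peptides at 330 μM, and HLA-DR tetramers (SE-positive or SE-negative) at 250 nM.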

interaction with the SE ligand (in words): higher affinity for the SE ligand
B1: Cit-CRT: recombinant mouse CRT citrullinated in vitro with PAD from rabbit skeleton muscle (protein, UniProt P14211 18-416, looked up)
Calreticulin: DPAIYFKEQFLDGDAWTNRWVESKHKSDFGKFVLSSGKFYGDLEKDKGLQTSQDARFYALSAKFEPFSNKGQTLVVQFTVKHEQNIDCGGGYVKLFPSGLDQKDMHGDSEYNIMFGPDICGPGTKKVHVIFNYKGKNVLINKDIRCKDDEFTHLYTLIVRPDNTYEVKIDNSQVESGSLEDDWDFLPPKKIKDPDAAKPEDWDERAKIDDPTDSKPEDWDKPEHIPDPDAKKPEDWDEEMDGEWEPPVIQNPEYKGEWKPRQIDNPDYKGTWIHPEIDNPEYSPDANIYAYDSFAVLGLDLWQVKSGTIFDNFLITNDEAYAEEFGNETWGVTKAAEKQMKDKQDEEQRLKEEEEDKKRKEEEEAEDKEDDDDRDEDEDEEDEKEEDEEESPGQAKDEL
modifications: citrullinated
